Results reported in ChEMBL document CHEMBL2424600, “Synthetic polyamines activating autophagy: effects on cancer cell death” (Eur J Med Chem, 2013).
The source made the active and inactive calls. The calls are words filed in the database; no cut-off is given here.

Tests used:
Thymocyte = assay: Cytotoxicity against rat thymocytes assessed as cell survival after 24 hrs by trypan blue exclusion assay; type: cell-based
Summary of the method: (§1)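 Cells exposed 24 h to increasing concentrations (DMSO vehicle, 0.1% of medium; controls got DMSO) at 37 °C, 5% CO2. Viability by trypan blue exclusion, triplicate samples, at least 10 fields counted each; survival as % of viable cells vs control. IC50 read from dose–response curve as concentration giving 50% survival.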

[1] = Cytotoxicity against human C-28/I2 cells assessed as cell survival after 24 hrs by trypan blue exclusion assay; type: cell-based; conditions: C28/I2, 24 h; summary of the method: as §1
HeLa [2] = assay: Cytotoxicity against human HeLa cells assessed as cell survival after 24 hrs by trypan blue exclusion assay; type: functional, cell-based; summary of the method: as §1
HeLa [3] = assay: Induction of autophagy in human HeLa cells assessed as appearance of vacuoles in cytoplasm containing mitochondrion at 2 uM after 24 hrs by transmission electron microscopic analysis; type: functional, cell-based
Summary of the method: (§2)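 HeLa seeded on glass slides at 1.3 × 10^6 cells/well for 24 h, treated 24 h with 2 µM, fixed in 2.5% glutaraldehyde in 0.1 M phosphate buffer 2 h at 4 °C, post-fixed in 1% OsO4 1 h at 4 °C, examined by transmission electron microscopy for cytoplasmic vacuoles.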

HeLa [4] = assay: Cytotoxicity against human HeLa cells assessed as decrease in cell survival at 2 uM after 24 hrs at pH 6.4 by trypan blue exclusion assay; type: functional, cell-based
Summary of the method: (§3)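 HeLa given 2 µM for 24 h with uptake-modifying conditions: 0.5 mM spermine plus 1 mM aminoguanidine (inhibits serum amine oxidases); 0.1 mM DFMO with 48 h pretreatment; or medium adjusted to pH 6.4 with HCl instead of 7.2. Survival by trypan blue exclusion vs control; triplicate means ± S.E.M.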

HeLa [5] = assay: Cytotoxicity against human HeLa cells assessed as decrease in cell survival at 2 uM after 24 hrs by trypan blue exclusion assay in presence of DFMO; type: functional, cell-based; summary of the method: as §3
HeLa [6] = assay: Cytotoxicity against human HeLa cells assessed as decrease in cell survival at 2 uM after 24 hrs by trypan blue exclusion assay in presence of spermine; type: functional, cell-based; summary of the method: as §3
HeLa [7] = assay: Cytotoxicity against human HeLa cells assessed as decrease in cell survival at 2 uM after 24 hrs by trypan blue exclusion assay relative to control; type: functional; conditions: read-out: Survival
Summary of the method: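 HeLa cells grown in EMEM with 10% FBS, 1% glutamine, 1% nonessential amino acids, 1 mM pyruvate and antibiotics at 37 °C in 5% CO2. Compound added from DMSO stock (DMSO 0.1% of volume; controls got DMSO only) and exposed 24 h. Viability read by trypan blue exclusion in triplicate samples, at least 10 fields counted. Survival given as % viable cells versus control.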

HeLa [8] = assay: Cytotoxicity against human HeLa cells assessed as decrease in cell survival up to 3 mM after 24 hrs by trypan blue exclusion assay in presence of N-acetylcysteine; type: functional, cell-based
Summary of the method: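 HeLa exposed 24 h to the indicated concentrations with or without 5 mM N-acetylcysteine. Survival by trypan blue exclusion relative to control; triplicate means ± S.E.M.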

HeLa [9] = assay: Induction of intracellular peroxide formation in human HeLa cells at 2 uM after 3 hrs by DCFDA staining-based flow cytometric analysis; type: functional, cell-based
Summary of the method: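 HeLa treated 3 h with 2 µM, then loaded with 5 µM DCFDA for 30 min at 37 °C. DCF fluorescence measured by flow cytometry with logarithmic amplification; mean fluorescence channel vs DMSO control.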

HeLa [10] = assay: Disruption of mitochondrial membrane potential in human HeLa cells at 2 uM after 4 hrs by DiOC6/propidium iodide staining-based flow cytometric analysis; type: functional
Summary of the method: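 After treatment, HeLa (1 × 10^6 cells/mL) stained with 4 nM DiOC6 for 40 min at 37 °C in the dark, counterstained with 5 µg/mL propidium iodide to exclude dead cells. Flow cytometry with logarithmic amplification, argon laser; mean green fluorescence channel recorded.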

HeLa [11] = assay: Induction of autophagy in human HeLa cells assessed as appearance of acidic vesicular organelles at 2 uM after 3 hrs by acridine orange staining-based immunofluorescence microscopic analysis; type: functional, cell-based
Summary of the method: (§4)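 HeLa treated 3 h with DMSO or 2 µM, with or without 2 h pretreatment with 5 mM NAC; stained with acridine orange and imaged by fluorescence microscopy for cells with orange–red acidic vesicular organelles. Two independent experiments.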

HeLa [12] = assay: Induction of autophagy in human HeLa cells assessed as appearance of acidic vesicular organelles at 2 uM after 3 hrs by acridine orange staining-based immunofluorescence microscopic analysis in presence of N-acetylcysteine; type: functional, cell-based; summary of the method: as §4
HeLa [13] = assay: Induction of autophagy in human HeLa cells assessed as conversion of LC3-1 protein to LC3-2 protein at 2 uM after 3 hrs by Western blot analysis; type: functional, cell-based
Summary of the method: (§5)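 HeLa treated 3 h with 2 µM in presence or absence of 5 mM NAC; 50 µg protein analysed by Western blot with monoclonal antibody recognising LC3-I (18 kDa) and LC3-II (16 kDa).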

HeLa [14] = assay: Induction of autophagy in human HeLa cells assessed as conversion of LC3-1 protein to LC3-2 protein at 2 uM after 3 hrs by Western blot analysis in presence of N-acetylcysteine; type: functional, cell-based; summary of the method: as §5
HeLa [15] = assay: Induction of autophagy in human HeLa cells assessed as conversion of LC3-1 protein to LC3-2 protein at 2 uM after 3 hrs by Western blot analysis in presence of bafilomycin A; type: functional, cell-based
HeLa [16] = assay: Induction of autophagy in human HeLa cells transfected with Atg5 siRNA assessed as acidic vesicles accumulation at 2 uM after 24 hrs by acridine orange staining-based immunofluorescence microscopic analysis relative to cell transfected with control siRNA; type: functional
Summary of the method: (§6)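 HeLa at 50% confluence transfected 24 h with 100 nM (final) Atg5 or control siRNA, then after a further 24 h incubated 24 h ± 2 µM compound. Cell death by trypan blue; acidic vesicle accumulation by acridine orange staining. Atg5 knockdown checked by blot. Triplicate means ± S.E.M.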

HeLa [17] = assay: Cytotoxicity against human HeLa cells transfected with Atg5 siRNA assessed as decrease in cell survival at 2 uM after 24 hrs by trypan blue exclusion assay; type: functional, cell-based; summary of the method: as §6
HeLa [18] = assay: Induction of apoptosis in human HeLa cells assessed as increase in caspase 3/7 activity at 2 uM after 24 hrs by DEVD-based fluorometric analysis; type: functional, cell-based
Summary of the method: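 HeLa treated 24 h with 25 µM DENSPM (positive control) or the indicated concentrations of compound; DEVDase (caspase 3/7) activity measured. Means ± S.E.M. of three replicates vs control.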

HeLa [19] = assay: Induction of apoptosis in human HeLa cells assessed as chromatin condensation at 2 uM after 24 hrs by DAPI staining assay; type: functional, cell-based
Summary of the method: (§7)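 HeLa treated 24 h with 2 µM, then stained with DAPI and scored for chromatin condensation and nuclear fragmentation/condensation.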

HeLa [20] = assay: Induction of apoptosis in human HeLa cells assessed as nuclear fragmentation at 2 uM after 24 hrs by DAPI staining assay; type: functional, cell-based; summary of the method: as §7
HeLa [21] = assay: Induction of apoptosis in human HeLa cells assessed as nuclear condensation at 2 uM after 24 hrs by DAPI staining assay; type: functional, cell-based; summary of the method: as §7
HeLa [22] = assay: Cytotoxicity against human HeLa cells assessed as decrease in cell survival at 2 uM after 24 hrs by trypan blue exclusion assay in presence of Z-VADfmk; type: functional, cell-based
Summary of the method: (§8)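 HeLa pretreated 2 h with Z-VADfmk (50 µM) or necrostatin-1 (20 µM), then exposed to compound for 24 h. Viability by trypan blue exclusion, survival as % of viable control cells; means ± S.E.M. of three determinations.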

HeLa [23] = assay: Cytotoxicity against human HeLa cells assessed as decrease in cell survival at 2 uM after 24 hrs by trypan blue exclusion assay in presence of necrostatin-1; type: functional, cell-based; summary of the method: as §8
HeLa [24] = assay: Induction of autophagy in human HeLa cells assessed as appearance of vacuoles in cytoplasm containing organic materials at 2 uM after 24 hrs by transmission electron microscopic analysis; type: functional, cell-based; summary of the method: as §2
[25] = Cytotoxicity against human SH-SY5Y cells assessed as cell survival after 48 hrs by trypan blue exclusion assay; type: functional, cell-based
Summary of the method: (§9)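 Cells exposed 48 h to increasing concentrations in DMSO (0.1% of medium) at 37 °C, 5% CO2. Trypan blue exclusion counts, at least 10 fields per sample, survival as % of viable control cells. IC50 interpolated from dose–response curve; means ± S.E.M. of three to four replicates.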

HeLa [26] = assay: Cytotoxicity against human HeLa cells assessed as cell survival after 48 hrs by trypan blue exclusion assay; type: functional, cell-based; summary of the method: as §9
HT-29 [27] = assay: Cytotoxicity against human HT-29 cells assessed as cell survival after 48 hrs by trypan blue exclusion assay; type: functional, cell-based; conditions: HT-29, 48 h; summary of the method: as §9
HL-60 [28] = assay: Cytotoxicity against human HL60 cells assessed as cell survival after 48 hrs by trypan blue exclusion assay; type: functional, cell-based; conditions: HL-60, 48 h; summary of the method: as §9
LoVo [29] = assay: Cytotoxicity against human LoVo cells assessed as cell survival after 48 hrs by trypan blue exclusion assay; type: functional, cell-based; summary of the method: as §9
U2OS [30] = assay: Cytotoxicity against human U2OS cells assessed as cell survival after 48 hrs by trypan blue exclusion assay; type: functional, cell-based; summary of the method: as §9
SAOS-2 [31] = assay: Cytotoxicity against human p53-deficient Saos2 cells assessed as cell survival after 48 hrs by trypan blue exclusion assay; type: functional, cell-based; conditions: SAOS-2, 48 h; summary of the method: as §9
HT-29 [32] = assay: Cytotoxicity against human HT-29 cells assessed as cell survival after 24 hrs by trypan blue exclusion assay; type: functional, cell-based; conditions: HT-29, 24 h; summary of the method: as §1
[33] = Cytotoxicity against human SH-SY5Y cells assessed as cell survival after 24 hrs by trypan blue exclusion assay; type: functional, cell-based; summary of the method: as §1
LoVo [34] = assay: Cytotoxicity against human LoVo cells assessed as cell survival after 24 hrs by trypan blue exclusion assay; type: functional, cell-based; summary of the method: as §1
HL-60 [35] = assay: Cytotoxicity against human HL60 cells assessed as cell survival after 24 hrs by trypan blue exclusion assay; type: functional, cell-based; conditions: HL-60, 24 h; summary of the method: as §1
U2OS [36] = assay: Cytotoxicity against human U2OS cells assessed as cell survival after 24 hrs by trypan blue exclusion assay; type: functional, cell-based; summary of the method: as §1
SAOS-2 [37] = assay: Cytotoxicity against human p53-deficient Saos2 cells assessed as cell survival after 24 hrs by trypan blue exclusion assay; type: functional, cell-based; conditions: SAOS-2, 24 h; summary of the method: as §1
HeLa [38] = assay: Induction of autophagy in human HeLa cells assessed as acidic vesicles accumulation at 20 uM after 3 hrs by acridine orange staining-based immunofluorescence microscopic analysis; type: functional, cell-based
Summary of the method: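 HeLa incubated 3 h with 20 µM compound; acidic vesicle accumulation scored after acridine orange staining. Triplicate means ± S.E.M.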

COc1ccccc1CNCCCCCCNCCCCCCCCNCCCCCCNCc1ccccc1OC [METHOCTRAMINE]
IC50 (Thymocyte): > 100 µM
IC50 [1]: > 100 µM
IC50 (HeLa [2]): > 100 µM

c1ccc(C(CNCCCCCCNCCCCCCCCCCCCNCCCCCCNCC(c2ccccc2)c2ccccc2)c2ccccc2)cc1
Activity (HeLa [3]): Active
Activity (HeLa [4]): inactive
Activity (HeLa [5]): Active
Activity (HeLa [6]): Active
viability at 2 µM (HeLa [7]): 50%
Activity (HeLa [8]): inactive
Activity (HeLa [9]): Active
Activity (HeLa [10]): >50%
Activity (HeLa [11]): Active
Activity (HeLa [12]): inactive
Activity (HeLa [13]): Active
Activity (HeLa [14]): inactive
Activity (HeLa [15]): Active
Activity (HeLa [16]): inactive
Activity (HeLa [17]): Active
Activity (HeLa [18]): inactive
Activity (HeLa [19]): inactive
Activity (HeLa [20]): inactive
Activity (HeLa [21]): inactive
Activity (HeLa [22]): Active
Activity (HeLa [23]): Active
Activity (HeLa [24]): Active
IC50 [25]: 900 nM
IC50 (HeLa [26]): 600 nM
IC50 (HT-29 [27]): 1100 nM
IC50 (HL-60 [28]): 700 nM
IC50 (LoVo [29]): 800 nM
IC50 (U2OS [30]): 400 nM
IC50 (SAOS-2 [31]): 300 nM
IC50 (HT-29 [32]): 2400 nM
IC50 [33]: 2800 nM
IC50 (LoVo [34]): 2000 nM
IC50 (HL-60 [35]): 1900 nM
IC50 (U2OS [36]): 1100 nM
IC50 (SAOS-2 [37]): 900 nM
IC50 (Thymocyte): 6.8 µM
IC50 [1]: 4.3 µM
IC50 (HeLa [2]): 1.6 µM

COc1ccccc1CNCCCCCCNCCCCCCCCCCCCNCCCCCCNCc1ccccc1OC
Activity (HeLa [38]): Active
IC50 (Thymocyte): > 100 µM
IC50 [1]: 77 µM
IC50 (HeLa [2]): 21 µM
